According to ChEMBL document CHEMBL1145884, “Synthesis and biological activity of novel 1beta-methylcarbapenems with oxyiminopyrrolidinylamide moiety” (2003):
Converted amounts (≈) assume the structure as drawn.

What was measured:
[1] = tested on: Escherichia coli; assay: Compound was evaluated for its antibacterial activity against Escherichia coli DC 2; type: functional
[2] = tested on: Escherichia coli; assay: Compound was evaluated for its antibacterial activity against Escherichia coli CCARM 1110 MDR; type: functional
[3] = tested on: Enterobacter cloacae; assay: Compound was evaluated for its antibacterial activity against Enterobacter cloacae P99; type: functional
[4] = tested on: Salmonella typhimurium; assay: Compound was evaluated for its antibacterial activity against Salmonella Typhimurium 1; type: functional, Salmonella enterica subsp. enterica serovar Typhimurium; details: Salmonella enterica
[5] = tested on: Salmonella typhimurium; assay: Compound was evaluated for its antibacterial activity against Salmonella Typhimurium 2; type: functional, Salmonella enterica subsp. enterica serovar Typhimurium; details: Salmonella enterica
[6] = tested on: Klebsiella pneumoniae; assay: Compound was evaluated for its antibacterial activity against Klebsiella pneumoniae 9 ESBL; type: functional
[7] = tested on: Escherichia coli; assay: Compound was evaluated for its antibacterial activity against Escherichia coli CCARM 1111 MDR; type: functional
[8] = tested on: Escherichia coli; assay: Compound was evaluated for its antibacterial activity against Escherichia coli CCARM 1113 MDR; type: functional
[9] = tested on: Escherichia coli; assay: Compound was evaluated for its antibacterial activity against Escherichia coli CCARM 1117 MDR; type: functional
[10] = tested on: Escherichia coli; assay: Compound was evaluated for its antibacterial activity against Escherichia coli 0157:H7; type: functional
[11] = tested on: Pseudomonas aeruginosa; assay: Compound was evaluated for its antibacterial activity against Pseudomonas aeruginosa 3 MDR; type: functional
[12] = tested on: Shigella sonnei; assay: Compound was evaluated for its antibacterial activity against Shigella sonnei ATCC 9290; type: functional
[13] = tested on: Escherichia coli; assay: Compound was evaluated for its antibacterial activity against Escherichia coli CCARM 1108 MDR; type: functional
[14] = tested on: Escherichia coli; assay: Compound was evaluated for its antibacterial activity against Escherichia coli TEM; type: functional
[15] = tested on: Salmonella enteritidis; assay: Compound was evaluated for its antibacterial activity against […] enteritidis 3; type: functional, Salmonella enterica subsp. enterica serovar Enteritidis; details: Salmonella enterica
[16] = tested on: Salmonella typhimurium; assay: Compound was evaluated for its antibacterial activity against Salmonella Typhimurium; type: functional, Salmonella enterica subsp. enterica serovar Typhimurium; details: Salmonella enterica
[17] = tested on: Escherichia coli; assay: Compound was evaluated for its antibacterial activity against Escherichia coli DC 0; type: functional
[18] = tested on: Salmonella enteritidis; assay: Compound was evaluated for its antibacterial activity against […] enteritidis; type: functional, Salmonella enterica subsp. enterica serovar Enteritidis; details: Salmonella enterica
[19] = tested on: Salmonella enteritidis; assay: Compound was evaluated for its antibacterial activity against […] enteritidis 2; type: functional, Salmonella enterica subsp. enterica serovar Enteritidis; details: Salmonella enterica
[20] = tested on: Klebsiella pneumoniae; assay: Compound was evaluated for its antibacterial activity against Klebsiella pneumoniae 2 ESBL; type: functional
[21] = tested on: Escherichia coli; assay: Compound was evaluated for its antibacterial activity against Escherichia coli CCARM 1109 MDR; type: functional
[22] = tested on: Pseudomonas aeruginosa; assay: Compound was evaluated for its antibacterial activity against Pseudomonas aeruginosa 1 MDR; type: functional
[23] = tested on: Klebsiella pneumoniae; assay: Compound was evaluated for its antibacterial activity against Klebsiella pneumoniae 10 ESBL; type: functional
[24] = tested on: Escherichia coli; assay: Compound was evaluated for its antibacterial activity against Escherichia coli CCARM 1115 MDR; type: functional
[25] = tested on: Klebsiella pneumoniae; assay: Compound was evaluated for its antibacterial activity against Klebsiella pneumoniae 7 ESBL; type: functional
[26] = tested on: Klebsiella pneumoniae; assay: Compound was evaluated for its antibacterial activity against Klebsiella pneumoniae 5 ESBL; type: functional
[27] = tested on: Escherichia coli; assay: Compound was evaluated for its antibacterial activity against Escherichia coli CCARM 1116 MDR; type: functional
[28] = tested on: Klebsiella pneumoniae; assay: Compound was evaluated for its antibacterial activity against Klebsiella pneumoniae 8 ESBL; type: functional
[29] = tested on: Klebsiella oxytoca; assay: Compound was evaluated for its antibacterial activity against Klebsiella oxytoca 1082E; type: functional
[30] = tested on: Pseudomonas aeruginosa; assay: Compound was evaluated for its antibacterial activity against Pseudomonas aeruginosa 2 MDR; type: functional
[31] = tested on: Klebsiella pneumoniae; assay: Compound was evaluated for its antibacterial activity against Klebsiella pneumoniae 4 ESBL; type: functional
[32] = tested on: Klebsiella pneumoniae; assay: Compound was evaluated for its antibacterial activity against Klebsiella pneumoniae 1 ESBL; type: functional
[33] = tested on: Klebsiella pneumoniae; assay: Compound was evaluated for its antibacterial activity against Klebsiella pneumoniae 6 ESBL; type: functional
[34] = tested on: Salmonella enteritidis; assay: Compound was evaluated for its antibacterial activity against […] enteritidis 1; type: functional, Salmonella enterica subsp. enterica serovar Enteritidis; details: Salmonella enterica
[35] = tested on: Escherichia coli; assay: Compound was evaluated for its antibacterial activity against Escherichia coli CCARM 1114 MDR; type: functional
[36] = tested on: Shigella flexneri; assay: Compound was evaluated for its antibacterial activity against Shigella flexneri ATCC 9199; type: functional
[37] = tested on: Escherichia coli; assay: Compound was evaluated for its antibacterial activity against Escherichia coli CCARM 1112 MDR; type: functional
[38] = tested on: Klebsiella pneumoniae; assay: Compound was evaluated for its antibacterial activity against Klebsiella pneumoniae 3 ESBL; type: functional
[39] = tested on: Pseudomonas aeruginosa; assay: Compound was evaluated for its antibacterial activity against Pseudomonas aeruginosa ATCC 27853; type: functional
[40] = tested on: Escherichia coli; assay: Compound was evaluated for its antibacterial activity against Escherichia coli ATCC 25922; type: functional
[41] = tested on: Pseudomonas aeruginosa; assay: Antibacterial activity against Pseudomonas aeruginosa 1592E
[42] = tested on: Enterobacter cloacae; assay: Antibacterial activity against Enterobacter cloacae 1321E; type: functional
In short: (§1)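 MIC was determined by agar dilution on Mueller–Hinton medium.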

[43] = tested on: Salmonella typhimurium; assay: Antibacterial activity against Salmonella Typhimurium; type: functional, Salmonella enterica subsp. enterica serovar Typhimurium; details: Salmonella enterica; in short: as §1
[44] = tested on: Streptococcus pyogenes; assay: Antibacterial activity against Streptococcus pyogenes 308A; type: functional
[45] = tested on: Escherichia coli; assay: Antibacterial activity against Escherichia coli 1507E; type: functional; in short: as §1
[46] = tested on: Staphylococcus aureus; assay: Antibacterial activity against Staphylococcus aureus 503; type: functional
[47] = tested on: Staphylococcus aureus; assay: Antibacterial activity against Staphylococcus aureus SG 511; type: functional
[48] = tested on: Escherichia coli; assay: Antibacterial activity against Escherichia coli 078; type: functional; in short: as §1
[49] = tested on: Pseudomonas aeruginosa; assay: Antibacterial activity against Pseudomonas aeruginosa 1771M; type: functional; in short: as §1
[50] = tested on: Klebsiella aerogenes; assay: Antibacterial activity against Klebsiella aerogenes 1522E; type: functional; in short: as §1
[51] = Compound was evaluated for its relative half life of hydrolysis to meropenem by partially purified porcine renal dihydropeptidase-I (DHP-I); type: functional; details: Sus scrofa
[52] = tested on: Staphylococcus aureus; assay: Antibacterial activity against Staphylococcus aureus 285; type: functional
[53] = tested on: Pseudomonas aeruginosa; assay: Antibacterial activity against Pseudomonas aeruginosa 9027; type: functional; in short: as §1
[54] = tested on: Klebsiella pneumoniae; assay: Compound was evaluated for its antibacterial activity against Klebsiella pneumoniae
[55] = tested on: Klebsiella pneumoniae; assay: as above; remark: listed apart in the source

C[C@@H](O)[C@H]1C(=O)N2C(C(=O)[O-])=C(S[C@@H]3CN[C@H](C(=O)Nc4cccc(C(=O)O)c4)C3)[C@H](C)[C@H]12.O.[Na+]
MIC [1]: 0.016 µg/mL | MIC [2]: 0.03 µg/mL | MIC [3]: 0.06 µg/mL | MIC [4]: ≤ 0.008 µg/mL | MIC [5]: ≤ 0.008 µg/mL | MIC [6]: 0.016 µg/mL | MIC [7]: ≤ 0.008 µg/mL | MIC [8]: 0.06 µg/mL | MIC [9]: 0.03 µg/mL | MIC [10]: ≤ 0.008 µg/mL | MIC [11]: 8 µg/mL | MIC [12]: ≤ 0.008 µg/mL | MIC [13]: 0.016 µg/mL | MIC [14]: 0.016 µg/mL | MIC [15]: ≤ 0.008 µg/mL | MIC [16]: 0.016 µg/mL | MIC [17]: ≤ 0.008 µg/mL | MIC [18]: ≤ 0.008 µg/mL | MIC [19]: ≤ 0.008 µg/mL | MIC [20]: 0.016 µg/mL | MIC [21]: 0.06 µg/mL | MIC [22]: 8 µg/mL | MIC [23]: 0.016 µg/mL | MIC [24]: 0.06 µg/mL | MIC [25]: 0.25 µg/mL | MIC [26]: ≤ 0.008 µg/mL | MIC [27]: ≤ 0.008 µg/mL | MIC [28]: 1 µg/mL | MIC [29]: 0.03 µg/mL | MIC [30]: 8 µg/mL | MIC [31]: 0.06 µg/mL | MIC [32]: 0.016 µg/mL | MIC [33]: 0.06 µg/mL | MIC [34]: ≤ 0.008 µg/mL | MIC [35]: 0.25 µg/mL | MIC [36]: ≤ 0.008 µg/mL | MIC [37]: 0.016 µg/mL | MIC [38]: 0.5 µg/mL | MIC [39]: 4 µg/mL | MIC [40]: ≤ 0.008 µg/mL

C[C@@H](O)[C@H]1C(=O)N2C(C(=O)O)=C(SCCNC=N)C[C@H]12 [IMIPENEM ANHYDROUS]
MIC [41]: 0.781 µg/mL (≈ 2.61 µM) | MIC [42]: 0.195 µg/mL (≈ 0.651 µM) | MIC [43]: 0.781 µg/mL (≈ 2.61 µM) | MIC [44]: 0.007 µg/mL (≈ 0.0234 µM) | MIC [45]: 0.195 µg/mL (≈ 0.651 µM) | MIC [46]: 0.013 µg/mL (≈ 0.0434 µM) | MIC [47]: 0.025 µg/mL (≈ 0.0835 µM) | MIC [48]: 0.195 µg/mL (≈ 0.651 µM) | MIC [49]: 0.195 µg/mL (≈ 0.651 µM) | MIC [50]: 0.391 µg/mL (≈ 1.31 µM) | relative t1/2 (DHP-I hydrolysis vs meropenem) [51]: 0.17 | MIC [52]: 0.025 µg/mL (≈ 0.0835 µM) | MIC [53]: 0.781 µg/mL (≈ 2.61 µM)

C[C@@H](O)[C@H]1C(=O)N2C(C(=O)O)=C(S[C@@H]3CN[C@H](C(=O)N(C)C)C3)[C@H](C)[C@H]12 [MEROPENEM]
MIC [41]: 0.195 µg/mL (≈ 0.509 µM) | MIC [1]: 0.03 µg/mL (≈ 0.0782 µM) | MIC [2]: 0.016 µg/mL (≈ 0.0417 µM) | MIC [3]: 0.03 µg/mL (≈ 0.0782 µM) | MIC [42]: 0.025 µg/mL (≈ 0.0652 µM) | MIC [43]: 0.049 µg/mL (≈ 0.128 µM) | MIC [4]: 0.03 µg/mL (≈ 0.0782 µM) | MIC [5]: 0.016 µg/mL (≈ 0.0417 µM) | MIC [6]: 0.03 µg/mL (≈ 0.0782 µM) | MIC [7]: 0.016 µg/mL (≈ 0.0417 µM) | MIC [44]: 0.013 µg/mL (≈ 0.0339 µM) | MIC [45]: 0.025 µg/mL (≈ 0.0652 µM) | MIC [8]: 0.03 µg/mL (≈ 0.0782 µM) | MIC [9]: 0.03 µg/mL (≈ 0.0782 µM) | MIC [10]: 0.03 µg/mL (≈ 0.0782 µM) | MIC [11]: 8 µg/mL (≈ 20.9 µM) | MIC [12]: 0.03 µg/mL (≈ 0.0782 µM) | MIC [13]: 0.03 µg/mL (≈ 0.0782 µM) | MIC [14]: 0.016 µg/mL (≈ 0.0417 µM) | MIC [15]: 0.03 µg/mL (≈ 0.0782 µM) | MIC [16]: 0.03 µg/mL (≈ 0.0782 µM) | MIC [17]: 0.03 µg/mL (≈ 0.0782 µM) | MIC [46]: 0.098 µg/mL (≈ 0.256 µM) | MIC [18]: 0.016 µg/mL (≈ 0.0417 µM) | MIC [47]: 0.195 µg/mL (≈ 0.509 µM) | MIC [48]: 0.025 µg/mL (≈ 0.0652 µM) | MIC [19]: 0.016 µg/mL (≈ 0.0417 µM) | MIC [49]: 0.049 µg/mL (≈ 0.128 µM) | MIC [20]: 0.03 µg/mL (≈ 0.0782 µM) | MIC [21]: 0.03 µg/mL (≈ 0.0782 µM) | MIC [22]: 1 µg/mL (≈ 2.61 µM) | MIC [54]: 0.06 µg/mL (≈ 0.156 µM) | MIC [23]: 0.016 µg/mL (≈ 0.0417 µM) | MIC [24]: 0.016 µg/mL (≈ 0.0417 µM) | MIC [26]: 0.016 µg/mL (≈ 0.0417 µM) | MIC [50]: 0.049 µg/mL (≈ 0.128 µM) | MIC [27]: 0.03 µg/mL (≈ 0.0782 µM) | relative t1/2 (DHP-I hydrolysis vs meropenem) [51]: 1 | MIC [29]: 0.06 µg/mL (≈ 0.156 µM) | MIC [30]: 8 µg/mL (≈ 20.9 µM) | MIC [31]: 0.016 µg/mL (≈ 0.0417 µM) | MIC [32]: 0.03 µg/mL (≈ 0.0782 µM) | MIC [33]: 0.03 µg/mL (≈ 0.0782 µM) | MIC [34]: 0.016 µg/mL (≈ 0.0417 µM) | MIC [35]: 0.03 µg/mL (≈ 0.0782 µM) | MIC [52]: 0.195 µg/mL (≈ 0.509 µM) | MIC [36]: 0.03 µg/mL (≈ 0.0782 µM) | MIC [53]: 0.195 µg/mL (≈ 0.509 µM) | MIC [55]: 0.06 µg/mL (≈ 0.156 µM) | MIC [37]: 0.016 µg/mL (≈ 0.0417 µM) | MIC [38]: 0.06 µg/mL (≈ 0.156 µM) | MIC [39]: 0.5 µg/mL (≈ 1.3 µM) | MIC [40]: 0.016 µg/mL (≈ 0.0417 µM)
